Screening data as filed in PubChem BioAssay.
OX1R antag-1 = blocks the human orexin 1 receptor; O43613; CHO/OX1R cells, Fluo-8 calcium fluorescence, orexin A; inhibition, % at 5 µM; 0.43% of 330,000 active; AID 434989;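 active = inhibition above its plate's threshold, mean inhibition of all tested compounds on the plate plus 3 SD, cut at about 37% in these data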
Target sequence (O43613 whole entry, looked up): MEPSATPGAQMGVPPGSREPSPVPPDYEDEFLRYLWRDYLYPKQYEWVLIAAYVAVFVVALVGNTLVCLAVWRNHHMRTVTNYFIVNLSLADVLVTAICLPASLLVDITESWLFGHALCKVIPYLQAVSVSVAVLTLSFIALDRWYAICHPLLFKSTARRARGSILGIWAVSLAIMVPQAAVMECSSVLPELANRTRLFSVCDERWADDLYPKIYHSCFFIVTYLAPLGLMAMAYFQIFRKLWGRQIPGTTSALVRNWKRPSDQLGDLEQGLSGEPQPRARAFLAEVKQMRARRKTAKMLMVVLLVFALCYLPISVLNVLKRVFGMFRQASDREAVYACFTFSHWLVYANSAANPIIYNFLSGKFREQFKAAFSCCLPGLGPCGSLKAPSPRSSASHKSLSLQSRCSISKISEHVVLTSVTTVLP
GPR7 antagonist = blocks human GPR7 receptor signaling. AID 1861. GPR7-expressing cells, fluorescence antagonist assay. P48145. inhibition, % at 4.4 µM. 1.1% of 290,000 active; in the data active = inhibition above about 16%, passing the limit was not always enough;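 note: cells stimulated with the agonist NPW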
Target sequence (P48145 whole entry, looked up): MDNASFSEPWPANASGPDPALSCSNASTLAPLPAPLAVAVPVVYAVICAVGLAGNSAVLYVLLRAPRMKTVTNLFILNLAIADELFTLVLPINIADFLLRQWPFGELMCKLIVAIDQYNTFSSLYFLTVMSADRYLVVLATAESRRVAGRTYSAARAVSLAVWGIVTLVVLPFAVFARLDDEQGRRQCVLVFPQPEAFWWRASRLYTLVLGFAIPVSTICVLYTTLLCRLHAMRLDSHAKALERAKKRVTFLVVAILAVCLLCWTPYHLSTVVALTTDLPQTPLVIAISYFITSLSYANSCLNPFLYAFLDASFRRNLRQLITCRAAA
OX1R antag-2 = antagonists of human orexin 1 receptor (OX1R) | O43613 | OX1R-expressing cells, FRET antagonist read-out | inhibition, % at 6.6 µM | 1.8% of 330,000 active; in the data active = inhibition mostly above about 38%, no sharp cut-off; inactive = mostly below about 40%
CHO parental Ca = counter-screen: ATP calcium response change in parental CHO cells | parental CHO-K1, ATP-induced calcium, Fluo-8 fluorescence | inhibition, % at 5.6 µM | 0.63% of 330,000 active;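 active = inhibition above that plate's mean sample inhibition plus 3 SD, cut at about 26% in these data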
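Assay system – parental CHO cells · Reagent – ATP stimulus · Detection – intracellular calcium via Fluo-8 no-wash fluorescent dye · Evaluation – percent inhibition of ATP-evoked calcium rise, normalized to controls · Controls – ATP wells versus no-ATP DMSO wells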
GalR3 antag = human GalR3 antagonism. O60755. inhibition, % at 3 µM. HEK293 GalR3-CNG cAMP membrane potential fluorescence; galR3 body fused to GalR1 C-terminus. 0.44% of 360,000 active;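 active = inhibition above the screen-wide average plus 3 SD, cut at about 13% in these data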;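 note: forskolin and galanin both at EC90 stimulate the cells; cAMP rise reported by CNG channel membrane potential dye signal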
OX1R Fluo8 conf = confirmation of human orexin 1 receptor antagonists; shares compounds with OX1R antag-1; CHO/OX1R cells, orexin A calcium Fluo-8 fluorescence; inhibition, % at 5 µM; 38% of 1,100 active; AID 492963; in the data active = inhibition above about 29%
CHO Ca triplic = counter-screen for OX1R antagonists: effect in parental CHO cells. shares compounds with OX1R antag-1. parental CHO-K1, ATP-induced calcium, Fluo-8 fluorescence. inhibition, % at 5.6 µM. 9.3% of 1,100 active. AID 492965;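 active = inhibition above a per-plate limit, the mean inhibition of that plate's test compounds plus 3 SD, cut at about 25% in these data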
Each line names hits and unclear results; the compound was inactive in the other large screens (follow-up assays come after a bar, where shown). Compounds with a hit are over-represented: about 3.1% of the library has one in this group of screens.

CCc1cc2c(COC(=O)c3cc(S(=O)(=O)N4CCOCC4)ccc3F)cc(=O)oc2cc1O	GalR3 antag 19 (no result: GPR7 antagonist) | OX1R Fluo8 conf inactive | CHO Ca triplic inactive
Cc1ccc(Cl)cc1NC(=O)N(C)CCOC(=O)Nc1cccc(Cl)c1	none (no result: OX1R antag-1, GPR7 antagonist, OX1R antag-2, CHO parental Ca)
Cc1ccc(S(=O)(=O)c2cc3c(=O)n4ccccc4nc3n(CC3CCCO3)c2=N)cc1 (configuration not stated)	none (no result: OX1R antag-1, OX1R antag-2, CHO parental Ca, GalR3 antag)
COc1ccc(N2CCN(S(=O)(=O)CCNC(=O)c3ccc(Br)o3)CC2)cc1	none
CC1=C(C(=O)N2CCCCCC2)CC(CC(=O)NCCN2CCOCC2)C(=O)N1CCCN1CCCC1=O (configuration not stated)	none (no result: OX1R antag-1, GPR7 antagonist, OX1R antag-2, CHO parental Ca)
O=c1cc(-c2ccccc2)ss1	none (no result: OX1R antag-1, GPR7 antagonist, OX1R antag-2, CHO parental Ca)
CC(C)[C@H](NC(=O)c1ccc(Cl)c(Cl)c1)C(=O)N1CCC[C@H]1C(=O)NCc1ccccc1	none (no result: OX1R antag-1, GPR7 antagonist, OX1R antag-2, CHO parental Ca)
O=S(=O)(Nc1ccc(S(=O)(=O)Nc2ccccc2)cc1)c1ccccc1	none | OX1R Fluo8 conf inactive | CHO Ca triplic inactive
O=C(Nc1ccc(OC(F)(F)F)cc1)N1CCN(c2ccnc3cc(Cl)ccc23)CC1	none | OX1R Fluo8 conf inactive | CHO Ca triplic 35
Cc1noc(C)c1COC(=O)c1cc(S(=O)(=O)N2CCOCC2)ccc1F	none (no result: GPR7 antagonist)
Fc1ccc(NC(=S)Nc2ccc(F)c(Cl)c2)cc1Cl	none (no result: GalR3 antag) | OX1R Fluo8 conf 37 | CHO Ca triplic 61
Cc1ccc(C2C=C(c3ccccc3)Nc3ncnn32)cc1 (configuration not stated)	none (no result: GPR7 antagonist)
COc1ccc(CCC(=O)Nc2ccc3c(c2)OCO3)cc1	none
CCN(CC)c1ccc(C(=O)N/N=C/c2ccc(OC)cc2OC)cc1	OX1R antag-1 41 | OX1R Fluo8 conf 34 | CHO Ca triplic inactive
O=C(Nc1ccc(-c2nc3ccccc3[nH]2)cc1)c1ccc2c(c1)OCO2	none
C=CCC(COCc1ccccc1)NS(=O)(=O)c1ccccc1Br (configuration not stated)	none (no result: GPR7 antagonist) | OX1R Fluo8 conf inactive | CHO Ca triplic inactive
O=C(CCc1ccncc1)NC1CCCc2c1cnn2-c1cc(F)cc(F)c1 (configuration not stated)	OX1R antag-1 46 (no result: GalR3 antag) | OX1R Fluo8 conf inactive | CHO Ca triplic inactive
CC(C)C(OC(=O)CN1C(=O)COc2ccccc21)C(=O)NC1CCCC1 (configuration not stated)	none
CCOC(=O)c1ccc2c(c1)nc(SCC(=O)N1CCOCC1)n2CC	none
O=C(OCCc1cc2ccccc2c(=O)o1)c1ccccc1C(F)(F)F	none (no result: GPR7 antagonist) | OX1R Fluo8 conf inactive | CHO Ca triplic inactive
Cc1cc(N2CCN(c3ccc(F)cc3)CC2)nc(-c2ccccc2)n1	none | OX1R Fluo8 conf inactive | CHO Ca triplic inactive
COc1cc(S(=O)(=O)N(CCc2ccccc2)Cc2cccs2)ccc1-n1cnnn1	OX1R antag-1 52 | OX1R Fluo8 conf inactive | CHO Ca triplic inactive
O=C(Nc1ccc(-c2ccccc2)cc1)c1ccc2c(c1)S(=O)(=O)c1ccccc1C2=O	none (no result: GPR7 antagonist)
Nc1nnc(SCC(=O)NC2CCCCCC2)s1	none (no result: GPR7 antagonist)
Cc1ccc(C(=O)OCC(=O)N2CCC(C)CC2)cc1S(=O)(=O)N1CCOCC1	none (no result: OX1R antag-1, GPR7 antagonist, OX1R antag-2, CHO parental Ca)
CCOc1cccc(-c2c(C(=O)N/N=C/c3c(F)cccc3Cl)nnn2-c2nonc2N)c1	none | OX1R Fluo8 conf 35 | CHO Ca triplic inactive
CN(CC(=O)Nc1ccc(Cl)c(C(F)(F)F)c1)CC(=O)NC1CCCCC1	none (no result: GPR7 antagonist, GalR3 antag) | OX1R Fluo8 conf inactive | CHO Ca triplic inactive
FC(F)(F)COc1ccc(-n2ccnc2)nn1	none | OX1R Fluo8 conf inactive | CHO Ca triplic inactive
CCN(CC)CCNC(=O)C(=O)NCC1OCCN1S(=O)(=O)c1ccc(Cl)cc1 (configuration not stated)	none
CCN1C(=O)/C(=C/C=C2\N(CC)c3cc(S(=O)(=O)N(C)C)ccc3N2c2ccccc2)SC1=S	none | OX1R Fluo8 conf 72 | CHO Ca triplic 68
CCN(c1ccccc1)S(=O)(=O)c1ccc(Cl)c(NC(=O)COC(=O)C2CC2C)c1 (configuration not stated)	none | OX1R Fluo8 conf inactive | CHO Ca triplic inactive
C=CCn1c(COc2cccc(C)c2)nnc1SCC(=O)c1c(N)n(C)c(=O)n(C)c1=O	none (no result: OX1R antag-1, GPR7 antagonist, OX1R antag-2, CHO parental Ca)
COc1ccc(CCNC(=O)CCc2ccc(S(=O)(=O)NC(C)C)cc2)cc1OC	none
O=C(CSCc1ccc(Cl)cc1)N/N=C/c1ccc(OCC(=O)Nc2ccccc2)cc1	none | OX1R Fluo8 conf inactive | CHO Ca triplic inactive
CCCOc1cccc(C(=O)Nc2cccc(NC(=O)c3ccco3)c2)c1	none
CN1C2CCC1/C(=C/c1cccn1C)C(=O)/C2=C\c1cccn1C	none | OX1R Fluo8 conf inactive | CHO Ca triplic inactive
CSc1ccccc1NC(=O)CN(c1cccc(C)c1)S(C)(=O)=O	none
CCOC(=O)c1ccccc1NC(=O)c1ccccc1SC	OX1R antag-1 53 | OX1R Fluo8 conf inactive | CHO Ca triplic inactive
COc1cccc(NC(=O)CN(c2ccccc2OC)S(=O)(=O)c2cccs2)c1	none (no result: GPR7 antagonist) | OX1R Fluo8 conf inactive | CHO Ca triplic inactive
O=C(N/C(=C/c1cccc(Br)c1)c1nc(=S)[nH][nH]1)c1ccccc1	none | OX1R Fluo8 conf 49 | CHO Ca triplic inactive
O=C(c1ccc(Cl)cc1[N+](=O)[O-])N1CCOCC1	none
Cc1nn(-c2ccccc2)c(C)c1/C=N/NC(=O)c1cc(-c2cccs2)[nH]n1	none | OX1R Fluo8 conf 65 | CHO Ca triplic inactive
C[C@H](NC(=O)c1ccco1)C(=O)NC1CCCCCC1	none (no result: GPR7 antagonist)
CN(C)CCCNC(=O)C[C@H]1C[C@H](C(=O)N2CCCCC2)[C@@]2(CCc3ccccc3)c3[nH]c4ccc(Cl)cc4c3CCN2C1=O	none (no result: GPR7 antagonist)
CC(C)c1ccc(CNC(=O)C2(C)CCCN2C)cc1 (configuration not stated)	none (no result: OX1R antag-1, GPR7 antagonist, OX1R antag-2, CHO parental Ca)
CC(C)N1CCN(Cc2cccc3nonc23)CC1CCO (configuration not stated)	none
COC(=O)c1c(C)oc2ccc(N(C(=O)c3ccncc3)S(=O)(=O)c3ccc(C)cc3)cc12	OX1R antag-1 39 (no result: GalR3 antag) | OX1R Fluo8 conf inactive | CHO Ca triplic inactive
O=C(COc1ccc(C(=O)NCc2cccnc2)cc1)Nc1cccc(C(F)(F)F)c1	none (no result: GPR7 antagonist) | OX1R Fluo8 conf inactive | CHO Ca triplic inactive
CC(CO)NS(=O)(=O)c1cc(Cl)ccc1F (configuration not stated)	none (no result: OX1R antag-1, GPR7 antagonist, OX1R antag-2, CHO parental Ca)
Cc1cc(C)nc(N/N=C/c2c[nH]c3ccccc23)n1	none
Cn1c(SCCCC(=O)c2ccc(F)cc2)nnc1-c1ccncc1	none
